# According to ChEMBL document CHEMBL5055631, “Antitumor properties of novel sesquiterpene lactone analogs as NFκB inhibitors that bind to the IKKβ ubiquitin-like domain (ULD)” (Eur J Med Chem, 2021):
# Active and inactive are the calls of the source. The calls are words filed in the database; no cut-off is given here.
# Columns and labels:
# [1] = molecular target: Inhibitor of nuclear factor kappa-B kinase subunit beta (Homo sapiens) (UniProt O14920); assay: Inhibition of IKKbeta-mediated NFkappaB activation in human M9-ENL1 cells assessed as inhibition of phosphorylation of p65 at SER-536 residue at 2.5 to 10 uM by immunoblotting analysis; type: cell-based; settings: dose 2.5-10 µM
# Outline: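 Primary M9-ENL AML cells were exposed for 6 h to 2.5, 5.0 and 10 μM, with PTL as reference. Lysates were run on 8–10% SDS-PAGE and transferred to PVDF. Blots were blocked in 5% milk/TBST and probed for phospho-p65 (Ser536). Analyses were done in triplicate.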
# [2] = tested on: SNB-19; assay: Anticancer activity against human SNB-19 cells assessed as cell growth inhibition incubated for 48 hrs by SRB method; type: functional
# Outline: (§1)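 NCI-60 panel (DTP). Cells in RPMI 1640 with 5% FBS, 2 mM L-glutamine, seeded at 5,000–40,000 per well by doubling time and preincubated 24 h at 37 °C, 5% CO2. Time-zero plates TCA-fixed. DMSO stocks diluted in medium with gentamicin, tested at 100 μM, 10 μM, 1 μM, 0.1 μM and 10 nM for 48 h. Cells fixed with cold TCA, stained with SRB, absorbance read at 515 nm.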
# [3] = molecular target: Transcription factor p65 (Homo sapiens) (UniProt Q04206); assay: Inhibition of TNFalpha-induced phosphorylation of p65 in human SUM149PT cells at 2 uM by ELISA assay; type: cell-based
# [4] = tested on: SUM149PT; assay: Antiproliferative activity against human SUM149PT cells assessed as inhibition of cell proliferation measured over 4 to 5 days by bromodeoxyuridine incorporation assay; type: functional, cell-based
# Outline: (§2)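 Seeded at 500–1000 cells/well, with treatment started one day after plating. Cells were exposed to a range of concentrations for 4–5 days, six wells per condition, and proliferation was read by BrdU incorporation ELISA. Data average two experiments of six technical replicates, and 2–4 biological replicates were run.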
# [5] = tested on: NCI-H226; assay: Anticancer activity against human NCI-H226 cells assessed as cell growth inhibition incubated for 48 hrs by SRB method; type: functional; outline: as §1
# [6] = tested on: EKVX; assay: Anticancer activity against human EKVX cells assessed as cell growth inhibition incubated for 48 hrs by SRB method; type: functional; outline: as §1
# [7] = tested on: TMD-231; assay: Antiproliferative activity against human TMD-231 cells assessed as inhibition of cell proliferation at 0.5 to 5 uM measured over 4 to 5 days by bromodeoxyuridine incorporation assay; type: functional, cell-based; settings: dose 0.5-5 µM, time 4-5 day; outline: as §2
# [8] = tested on: A549; assay: Anticancer activity against human A549 cells assessed as cell growth inhibition incubated for 48 hrs by SRB method; type: functional; outline: as §1
# [9] = tested on: MDA-MB-468; assay: Anticancer activity against human MDA-MB-468 cells assessed as cell growth inhibition incubated for 48 hrs by SRB method; type: functional; outline: as §1
# [10] = tested on: TK-10; assay: Anticancer activity against human TK-10 cells assessed as cell growth inhibition incubated for 48 hrs by SRB method; type: functional
# Outline: (§3)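 NCI-60 panel, SRB assay. Cells grown in RPMI 1640 with 5% FBS and 2 mM L-glutamine, seeded at 5,000–40,000 cells/well depending on doubling time, and preincubated 24 h at 37 °C with 5% CO2. Time-zero plates were TCA-fixed. Compounds came from DMSO stocks and were tested at 100 μM, 10 μM, 1 μM, 0.1 μM and 10 nM for 48 h. Cells were fixed with cold TCA and stained with 0.4% SRB, and the dye was solubilized in 10 mM Tris base with A515 read.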
# [11] = tested on: SW-620; assay: Anticancer activity against human SW-620 cells assessed as cell growth inhibition incubated for 48 hrs by SRB method; type: functional
# [12] = tested on: IGROV-1; assay: Anticancer activity against human IGROV-1 cells assessed as cell growth inhibition incubated for 48 hrs by SRB method; type: functional; outline: as §1
# [13] = molecular target: Transcription factor p65 (Homo sapiens) (UniProt Q04206); assay: Inhibition of TNFalpha-induced p65 phosphorylation in human OV-MD-231 cells at 2 uM by ELISA assay; type: cell-based
# [14] = tested on: UACC-62; assay: Anticancer activity against human UACC-62 cells assessed as cell growth inhibition incubated for 48 hrs by SRB method; type: functional; outline: as §3
# [15] = molecular target: Inhibitor of nuclear factor kappa-B kinase subunit alpha (Homo sapiens) (UniProt O15111); assay: Inhibition of TNFalpha-induced IkKalpha in human SUM149PT cells at 0.5 to 2 uM by ELISA assay; type: cell-based; settings: dose 0.5-2 µM
# [16] = tested on: OVCAR-8; assay: Anticancer activity against human OVCAR-8 cells assessed as cell growth inhibition incubated for 48 hrs by SRB method; type: functional; outline: as §1
# [17] = tested on: OV-MD-231; assay: Inhibition of NFkB binding with DNA in human […] cells assessed as reduction in NFkB-DNA binding at 2 uM measured over 3 hrs by electrophoretic mobility shift assay; type: cell-based
# Outline: (§4)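 Cells were exposed to 0.5 and 2.0 μM for 3 h. EMSA was run on whole-cell lysates with 32P-labelled probes carrying NF-κB binding sites, and an SP-1 probe served as the specificity control.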
# [18] = tested on: DU-145; assay: Anticancer activity against human DU-145 cells assessed as cell growth inhibition incubated for 48 hrs by SRB method; type: functional; outline: as §1
# [19] = molecular target: Nuclear factor NF-kappa-B p100 subunit (Homo sapiens) (UniProt Q00653); assay: Inhibition of NFkB binding with DNA in human SUM149PT cells assessed as reduction in NFkB-DNA binding at 2 uM measured over 3 hrs by electrophoretic mobility shift assay; type: cell-based; outline: as §4
# [20] = tested on: COLO 205; assay: Anticancer activity against human COLO 205 cells assessed as cell growth inhibition incubated for 48 hrs by SRB method; type: functional
# [21] = tested on: SF-268; assay: Anticancer activity against human SF-268 cells assessed as cell growth inhibition incubated for 48 hrs by SRB method; type: functional; outline: as §1
# [22] = tested on: OV-MD-231; assay: Antiproliferative activity against human OV-MD-231 cells assessed as inhibition of cell proliferation at 0.5 to 5 uM measured over 4 to 5 days by bromodeoxyuridine incorporation assay; type: functional, cell-based; settings: dose 0.5-5 µM, time 4-5 day; outline: as §2
# [23] = tested on: NCI-H322M; assay: Anticancer activity against human NCI-H322M cells assessed as cell growth inhibition incubated for 48 hrs by SRB method; type: functional; outline: as §1
# [24] = tested on: OVCAR-3; assay: Anticancer activity against human OVCAR-3 cells assessed as cell growth inhibition incubated for 48 hrs by SRB method; type: functional; outline: as §1
# Chain of Transcription factor p65 (Homo sapiens) (Q04206 whole entry): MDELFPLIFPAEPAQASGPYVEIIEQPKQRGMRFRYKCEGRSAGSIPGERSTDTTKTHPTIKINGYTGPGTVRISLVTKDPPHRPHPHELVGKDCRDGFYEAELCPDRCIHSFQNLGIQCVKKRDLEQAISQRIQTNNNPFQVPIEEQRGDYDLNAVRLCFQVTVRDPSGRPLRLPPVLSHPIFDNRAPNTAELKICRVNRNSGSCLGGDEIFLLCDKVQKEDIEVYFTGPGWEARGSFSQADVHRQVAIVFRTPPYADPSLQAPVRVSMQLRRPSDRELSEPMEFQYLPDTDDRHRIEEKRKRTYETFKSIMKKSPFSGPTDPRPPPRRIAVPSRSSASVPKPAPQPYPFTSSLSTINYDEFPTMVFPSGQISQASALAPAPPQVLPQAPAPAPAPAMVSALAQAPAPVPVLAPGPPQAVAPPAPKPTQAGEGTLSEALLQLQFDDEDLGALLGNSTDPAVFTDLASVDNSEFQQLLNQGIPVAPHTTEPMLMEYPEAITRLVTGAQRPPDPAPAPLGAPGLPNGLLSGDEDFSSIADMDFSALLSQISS
# Chain of Inhibitor of nuclear factor kappa-B kinase subunit beta (Homo sapiens) (O14920 whole entry): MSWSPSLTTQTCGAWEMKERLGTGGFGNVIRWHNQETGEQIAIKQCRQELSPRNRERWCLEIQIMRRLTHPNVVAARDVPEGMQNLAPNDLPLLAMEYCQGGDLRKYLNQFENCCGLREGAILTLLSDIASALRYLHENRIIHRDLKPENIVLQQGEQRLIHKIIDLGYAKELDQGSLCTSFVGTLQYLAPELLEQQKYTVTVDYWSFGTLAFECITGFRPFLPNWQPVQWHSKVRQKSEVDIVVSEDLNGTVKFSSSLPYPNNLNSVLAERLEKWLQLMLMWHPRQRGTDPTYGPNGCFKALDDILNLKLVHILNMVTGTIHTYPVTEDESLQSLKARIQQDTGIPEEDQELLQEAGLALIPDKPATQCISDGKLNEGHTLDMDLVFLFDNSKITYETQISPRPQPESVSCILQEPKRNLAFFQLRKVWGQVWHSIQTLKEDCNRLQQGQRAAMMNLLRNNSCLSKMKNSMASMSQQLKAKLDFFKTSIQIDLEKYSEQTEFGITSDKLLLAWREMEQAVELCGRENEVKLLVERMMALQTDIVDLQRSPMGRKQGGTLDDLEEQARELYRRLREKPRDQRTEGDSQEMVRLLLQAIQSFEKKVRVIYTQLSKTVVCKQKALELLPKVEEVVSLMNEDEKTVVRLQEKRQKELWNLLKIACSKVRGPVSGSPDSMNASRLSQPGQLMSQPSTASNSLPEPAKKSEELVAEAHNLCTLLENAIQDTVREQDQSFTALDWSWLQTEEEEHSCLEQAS
# Chain of Inhibitor of nuclear factor kappa-B kinase subunit alpha (Homo sapiens) (O15111 whole entry): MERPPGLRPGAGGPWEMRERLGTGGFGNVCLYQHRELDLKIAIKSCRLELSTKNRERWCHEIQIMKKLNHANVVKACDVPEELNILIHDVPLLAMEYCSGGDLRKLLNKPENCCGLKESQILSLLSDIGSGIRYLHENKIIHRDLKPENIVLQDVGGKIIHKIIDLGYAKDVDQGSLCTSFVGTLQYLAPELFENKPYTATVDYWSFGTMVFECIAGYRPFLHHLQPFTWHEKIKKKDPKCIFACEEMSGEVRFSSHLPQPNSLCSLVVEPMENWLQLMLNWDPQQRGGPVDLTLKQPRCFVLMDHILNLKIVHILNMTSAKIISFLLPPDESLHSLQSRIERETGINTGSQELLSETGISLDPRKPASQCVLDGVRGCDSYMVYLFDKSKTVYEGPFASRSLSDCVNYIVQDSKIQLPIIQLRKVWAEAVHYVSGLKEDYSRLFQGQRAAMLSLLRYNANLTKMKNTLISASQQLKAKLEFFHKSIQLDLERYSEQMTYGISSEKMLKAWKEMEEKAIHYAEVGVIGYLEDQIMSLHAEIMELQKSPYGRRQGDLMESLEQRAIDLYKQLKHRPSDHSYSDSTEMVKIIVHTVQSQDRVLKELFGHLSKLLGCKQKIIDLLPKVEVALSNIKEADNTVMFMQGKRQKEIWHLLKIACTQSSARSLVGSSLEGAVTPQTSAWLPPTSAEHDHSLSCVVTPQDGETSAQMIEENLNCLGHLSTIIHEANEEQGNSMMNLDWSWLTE
# Chain of Nuclear factor NF-kappa-B p100 subunit (Homo sapiens) (Q00653 whole entry): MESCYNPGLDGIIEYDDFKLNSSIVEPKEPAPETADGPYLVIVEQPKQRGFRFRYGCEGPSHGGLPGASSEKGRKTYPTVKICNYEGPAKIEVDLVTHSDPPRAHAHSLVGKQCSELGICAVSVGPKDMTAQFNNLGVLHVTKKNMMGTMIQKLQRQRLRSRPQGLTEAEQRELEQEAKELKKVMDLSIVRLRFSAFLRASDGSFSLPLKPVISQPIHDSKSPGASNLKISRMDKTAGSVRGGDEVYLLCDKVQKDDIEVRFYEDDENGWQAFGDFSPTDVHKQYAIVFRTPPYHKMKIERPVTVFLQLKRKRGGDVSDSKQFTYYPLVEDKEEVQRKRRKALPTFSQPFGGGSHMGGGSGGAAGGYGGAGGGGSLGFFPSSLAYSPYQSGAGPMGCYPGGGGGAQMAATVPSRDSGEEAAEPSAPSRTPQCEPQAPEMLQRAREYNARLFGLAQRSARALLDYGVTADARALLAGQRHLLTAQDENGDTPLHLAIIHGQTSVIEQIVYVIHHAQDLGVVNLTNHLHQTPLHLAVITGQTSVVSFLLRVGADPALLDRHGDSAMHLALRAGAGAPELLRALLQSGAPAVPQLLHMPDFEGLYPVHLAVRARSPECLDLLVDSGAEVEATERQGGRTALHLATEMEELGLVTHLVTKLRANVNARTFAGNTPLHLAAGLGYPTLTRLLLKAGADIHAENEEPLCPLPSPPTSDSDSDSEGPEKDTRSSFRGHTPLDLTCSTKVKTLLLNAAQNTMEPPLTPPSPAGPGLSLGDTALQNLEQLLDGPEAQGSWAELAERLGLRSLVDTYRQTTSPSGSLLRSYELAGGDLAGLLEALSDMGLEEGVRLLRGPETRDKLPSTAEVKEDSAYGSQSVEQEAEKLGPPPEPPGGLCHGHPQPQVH
Compound,GI50 [2],GI50 [5],GI50 [6],GI50 [8],GI50 [9],GI50 [10],GI50 [11],GI50 [12],GI50 [14],GI50 [16],GI50 [18],GI50 [20],GI50 [21],GI50 [23],also measured
C=C1C(=O)O[C@H]2[C@H]1CC/C(COC(=O)NCc1ccc(OC)cc1)=C\CC[C@@]1(C)O[C@@H]21,700 nM,480 nM,1290 nM,2430 nM,240 nM,310 nM,220 nM,320 nM,2860 nM,490 nM,160 nM,240 nM,750 nM,,inhibition [1]: inactive; inhibition [3]: Active; IC50 [4]: < 1000 nM; inhibition [7]: Active; inhibition [13]: Active; inhibition [15]: Active; inhibition [17]: inactive; inhibition [19]: inactive; inhibition [22]: Active
C=C1C(=O)O[C@H]2[C@H]1CC/C(COC(=O)NCc1cc(OC)cc(OC)c1)=C\CC[C@@]1(C)O[C@@H]21,5320 nM,2020 nM,2060 nM,2580 nM,580 nM,1590 nM,1120 nM,1540 nM,1200 nM,1700 nM,1510 nM,1350 nM,2460 nM,4720 nM,GI50 [24]: 660 nM
C=C1C(=O)O[C@H]2[C@H]1CC/C(COC(=O)NCc1ccccc1OC)=C\CC[C@@]1(C)O[C@@H]21,1570 nM,2110 nM,1980 nM,3070 nM,660 nM,1380 nM,760 nM,1480 nM,1840 nM,1780 nM,1680 nM,1750 nM,2200 nM,,
C=C1C(=O)O[C@H]2[C@H]1CC/C(COC(=O)NCCc1ccc(OC)cc1)=C\CC[C@@]1(C)O[C@@H]21,8650 nM,4110 nM,7450 nM,13200 nM,1550 nM,2520 nM,2510 nM,2490 nM,1710 nM,3410 nM,1760 nM,1940 nM,10600 nM,12600 nM,
